ChEMBL document CHEMBL1138434 (J Nat Prod, 2003)
Values after ≈ are worked out from the molar mass of the structure shown. Active and inactive are the calls of the source. No cut-off for these calls is given here.

Columns and labels:
[1] = target: T1, Multidrug resistance protein 1 (Candida albicans (strain SC5314 / ATCC MYA-2876) (Yeast)) (UniProt Q5ABU7); test: Inhibition of Candida albicans MDR1-mediated fluconazole resistance in Saccharomyces cerevisiae DSY 416 up to 90 uM
T1 sequence (whole entry): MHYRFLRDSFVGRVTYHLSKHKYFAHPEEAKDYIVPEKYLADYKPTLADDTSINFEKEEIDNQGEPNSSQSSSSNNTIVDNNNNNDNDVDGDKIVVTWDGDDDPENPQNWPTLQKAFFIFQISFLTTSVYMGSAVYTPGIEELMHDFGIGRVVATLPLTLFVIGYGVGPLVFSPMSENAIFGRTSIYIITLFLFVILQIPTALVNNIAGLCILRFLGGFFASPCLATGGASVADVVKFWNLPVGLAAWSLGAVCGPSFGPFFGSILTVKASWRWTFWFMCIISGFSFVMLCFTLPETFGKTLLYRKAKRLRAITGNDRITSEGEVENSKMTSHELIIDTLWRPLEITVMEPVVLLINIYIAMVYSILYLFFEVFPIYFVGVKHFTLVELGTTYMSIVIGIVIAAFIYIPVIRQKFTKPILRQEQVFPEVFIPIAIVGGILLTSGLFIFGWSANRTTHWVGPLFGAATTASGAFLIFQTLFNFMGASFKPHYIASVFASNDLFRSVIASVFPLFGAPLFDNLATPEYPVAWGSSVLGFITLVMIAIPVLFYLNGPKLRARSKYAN

Saccharomyces cerevisiae [2] = test: Antifungal activity against Saccharomyces cerevisiae DSY 416 expressing Candida albicans MDR1 after 40 to 48 hrs by serial dilution method in presence of 33 uM fluconazole; type: functional, organism-based; conditions: DSY 416, MDR1
In short: (§1)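 S. cerevisiae strains carrying C. albicans efflux pumps, grown 1-2 days from frozen stocks on YNB-URA/TRYP selection agar at 30 °C. Modified NCCLS broth microdilution: serial dilutions in 0.9% saline (compounds dissolved in DMSO), inoculum 1.0 × 10^4 CFU/mL in YPD. Incubated 30 °C for 40-48 h and read at 630 nm before and after. IC50 = 50% growth inhibition; MIC = lowest concentration with no detectable growth.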

Saccharomyces cerevisiae [3] = test: Antifungal activity against Saccharomyces cerevisiae DSY 415 expressing Candida albicans CDR1 after 40 to 48 hrs by serial dilution method; type: functional, organism-based; in short: as §1
Saccharomyces cerevisiae [4] = test: Antifungal activity against Saccharomyces cerevisiae DSY 416 expressing Candida albicans MDR1 after 40 to 48 hrs by serial dilution method in absence of fluconazole; type: functional, organism-based; conditions: DSY 416, MDR1; in short: as §1
Saccharomyces cerevisiae [5] = test: Potentiation of fluconazole-induced antifungal activity against Saccharomyces cerevisiae DSY 415 expressing Candida albicans CDR1 assessed as fractional inhibitory concentration at 3.8 uM after 40 to 48 hrs by checkerboard assay; type: functional
In short: (§2)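 Checkerboard in 96-well format: FLU serially diluted along one axis and partner agent along the other, covering all combinations. S. cerevisiae pump strains or null strain at 1.0 × 10^4 CFU/mL in YPD, 30 °C for 40-48 h, growth read at 630 nm. FIC uses IC50 endpoint; FLU at 0.5 µM (null pump), 50 µM (CDR1, MDR1), 1.56 µM (CDR2), 3.13 µM (FLU1).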

Saccharomyces cerevisiae [6] = test: Potentiation of fluconazole-induced antifungal activity against Saccharomyces cerevisiae DSY 390 assessed as fractional inhibitory concentration at 3.8 uM after 40 to 48 hrs by checkerboard assay; type: functional; in short: as §2
Saccharomyces cerevisiae [7] = test: Potentiation of fluconazole-induced antifungal activity against Saccharomyces cerevisiae DSY 416 expressing Candida albicans MDR1 assessed as fractional inhibitory concentration at 3.8 uM after 40 to 48 hrs by checkerboard assay; type: functional; in short: as §2
T47D = test: Cytotoxicity against human T47D cells at 10 uM after 48 hrs by neutral red staining; type: cell-based
In short: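 T47D cells in DMEM/F12 with 10% FBS and penicillin/streptomycin, plated at 30 000 cells/well. After 24 h, compound added at final 0.03-10 µM and incubated 24 and 48 h at 37 °C. Then Neutral Red 0.15 mg/mL for 2 h, lysis in 0.04 N HCl/2-propanol, A540 minus A630. Viability given as percent of control.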

Saccharomyces cerevisiae [8] = test: Potentiation of fluconazole-induced antifungal activity against Saccharomyces cerevisiae DSY 426 expressing Candida albicans FLU1 assessed as fractional inhibitory concentration at 3.8 uM after 40 to 48 hrs by checkerboard assay; type: functional; in short: as §2
Saccharomyces cerevisiae [9] = test: Antifungal activity against Saccharomyces cerevisiae DSY 415 expressing Candida albicans CDR1 after 40 to 48 hrs by serial dilution method in presence of 33 uM fluconazole; type: functional, organism-based; in short: as §1
Saccharomyces cerevisiae [10] = test: Antifungal activity against Saccharomyces cerevisiae DSY 415 expressing Candida albicans CDR1 after 40 to 48 hrs by serial dilution method in absence of fluconazole; type: functional, organism-based; in short: as §1
Saccharomyces cerevisiae [11] = test: Potentiation of fluconazole-induced antifungal activity against Saccharomyces cerevisiae DSY 417 expressing Candida albicans CDR2 assessed as fractional inhibitory concentration at 3.8 uM after 40 to 48 hrs by checkerboard assay; type: functional; in short: as §2
Saccharomyces cerevisiae [12] = test: Potentiation of fluconazole-induced antifungal activity against Saccharomyces cerevisiae DSY 416 expressing Candida albicans MDR1 assessed as fractional inhibitory concentration at 0.1 uM after 40 to 48 hrs by checkerboard assay; type: functional; in short: as §2
Saccharomyces cerevisiae [13] = test: Potentiation of fluconazole-induced antifungal activity against Saccharomyces cerevisiae DSY 426 expressing Candida albicans FLU1 assessed as fractional inhibitory concentration at 0.1 uM after 40 to 48 hrs by checkerboard assay; type: functional; in short: as §2
Saccharomyces cerevisiae [14] = test: Antifungal activity against Saccharomyces cerevisiae DSY 390 after 40 to 48 hrs by serial dilution method; type: functional, organism-based
In short: (§3)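 S. cerevisiae strains (null pump DSY 390, or carrying C. albicans CDR1, MDR1, CDR2, FLU1 pumps) were grown from −80 °C glycerol stocks on YNB-URA/TRYP selection agar at 30 °C. The modified NCCLS broth microdilution used compound serially diluted in 0.9% saline from DMSO, with YPD inoculum at 1.0 × 10^4 CFU/mL final. Plates were read at OD630 before and after 40-48 h at 30 °C. IC50 = 50% growth inhibition; MIC = no detectable growth.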

Saccharomyces cerevisiae [15] = test: Potentiation of fluconazole-induced antifungal activity against Saccharomyces cerevisiae DSY 415 expressing Candida albicans CDR1 assessed as fractional inhibitory concentration at 0.1 uM after 40 to 48 hrs by checkerboard assay; type: functional; in short: as §2
Saccharomyces cerevisiae [16] = test: Antifungal activity against Saccharomyces cerevisiae DSY 426 expressing Candida albicans FLU1 after 40 to 48 hrs by serial dilution method; type: functional, organism-based; in short: as §1
Saccharomyces cerevisiae [17] = test: Antifungal activity against Saccharomyces cerevisiae DSY 417 expressing Candida albicans CDR2 after 40 to 48 hrs by serial dilution method; type: functional, organism-based; in short: as §3
Saccharomyces cerevisiae [18] = test: Potentiation of fluconazole-induced antifungal activity against Saccharomyces cerevisiae DSY 390 assessed as fractional inhibitory concentration at 0.1 uM after 40 to 48 hrs by checkerboard assay; type: functional; in short: as §2
Saccharomyces cerevisiae [19] = test: Antifungal activity against Saccharomyces cerevisiae DSY 416 expressing Candida albicans MDR1 after 40 to 48 hrs by serial dilution method; type: functional, organism-based; conditions: for MIC: DSY 416; for IC50: DSY 416, MDR1; in short: as §3
Saccharomyces cerevisiae [20] = test: Potentiation of fluconazole-induced antifungal activity against Saccharomyces cerevisiae DSY 417 expressing Candida albicans CDR2 assessed as fractional inhibitory concentration at 0.1 uM after 40 to 48 hrs by checkerboard assay; type: functional; in short: as §2
Saccharomyces cerevisiae [21] = test: Potentiation of fluconazole-induced antifungal activity against Saccharomyces cerevisiae DSY 390 assessed as fractional inhibitory concentration at 3.1 uM after 40 to 48 hrs by checkerboard assay; type: functional
In short: (§4)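 This was a checkerboard in a modified NCCLS microdilution: fluconazole and second agent were each serially diluted in saline and combined in all concentration pairs. Pump-expressing or null S. cerevisiae inoculum was 1.0 × 10^4 CFU/mL in YPD, with OD630 read before and after 40-48 h at 30 °C. FIC used IC50 as endpoint. FLU levels for FIC were 0.5 µM (null), 50 µM (CDR1, MDR1), 1.56 µM (CDR2) and 3.13 µM (FLU1).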

Saccharomyces cerevisiae [22] = test: Potentiation of fluconazole-induced antifungal activity against Saccharomyces cerevisiae DSY 415 expressing Candida albicans CDR1 assessed as fractional inhibitory concentration at 3.1 uM after 40 to 48 hrs by checkerboard assay; type: functional; in short: as §4
Saccharomyces cerevisiae [23] = test: Potentiation of fluconazole-induced antifungal activity against Saccharomyces cerevisiae DSY 417 expressing Candida albicans CDR2 assessed as fractional inhibitory concentration at 3.1 uM after 40 to 48 hrs by checkerboard assay; type: functional; in short: as §4
Saccharomyces cerevisiae [24] = test: Potentiation of fluconazole-induced antifungal activity against Saccharomyces cerevisiae DSY 426 expressing Candida albicans FLU1 assessed as fractional inhibitory concentration at 3.1 uM after 40 to 48 hrs by checkerboard assay; type: functional; in short: as §4
Saccharomyces cerevisiae [25] = test: Potentiation of fluconazole-induced antifungal activity against Saccharomyces cerevisiae DSY 416 expressing Candida albicans MDR1 assessed as fractional inhibitory concentration at 3.1 uM after 40 to 48 hrs by checkerboard assay; type: functional; in short: as §4

SMILES | IC50 (Saccharomyces cerevisiae [3]) [µM] | IC50 (Saccharomyces cerevisiae [14]) [µM] | MIC (Saccharomyces cerevisiae [14]) [µM] | MIC (Saccharomyces cerevisiae [3]) [µM] | IC50 (Saccharomyces cerevisiae [16]) [µM] | MIC (Saccharomyces cerevisiae [16]) [µM] | IC50 (Saccharomyces cerevisiae [17]) [µM] | MIC (Saccharomyces cerevisiae [17]) [µM] | MIC (Saccharomyces cerevisiae [19]) [µM] | IC50 (Saccharomyces cerevisiae [19]) [µM] | further results
CC(=O)OC[C@]12CC[C@H](OC(C)=O)C[C@]1(O)[C@@H](OC(C)=O)C=C1[C@@H]3CC[C@H]([C@H](C)CCCC(C)C)[C@@]3(C)C[C@@H]3O[C@@]132 |  |  |  |  |  |  |  |  |  |  | Activity [1]: inactive
CC(=O)O[C@H]1C=C2[C@@H]3CC[C@H]([C@H](C)CCCC(C)C)[C@@]3(C)C[C@@H]3O[C@@]23[C@@]2(CO)CC[C@H](O)C[C@]12O | > 30 |  |  |  |  |  |  |  |  |  | IC50 (Saccharomyces cerevisiae [2]): < 4 µM; IC50 (Saccharomyces cerevisiae [4]): > 104 µM; fractional inhibitory concentration index (FICI) (Saccharomyces cerevisiae [5]): 0.88; fractional inhibitory concentration index (FICI) (Saccharomyces cerevisiae [6]): 1.85; fractional inhibitory concentration index (FICI) (Saccharomyces cerevisiae [7]): 0.05; Activity (T47D): Non-toxic; fractional inhibitory concentration index (FICI) (Saccharomyces cerevisiae [8]): 1.26; IC50 (Saccharomyces cerevisiae [9]): 31 µM; IC50 (Saccharomyces cerevisiae [10]): > 104 µM; fractional inhibitory concentration index (FICI) (Saccharomyces cerevisiae [11]): 1.6
C[C@@H]1[C@H](O)[C@@H](C)/C=C/C=C/C=C/C=C/C=C/C=C/C=C/[C@H](O[C@@H]2O[C@H](C)[C@@H](O)[C@H](N)[C@@H]2O)C[C@@H]2O[C@](O)(C[C@@H](O)C[C@@H](O)[C@H](O)CC[C@@H](O)C[C@@H](O)CC(=O)O[C@H]1C)C[C@H](O)[C@H]2C(=O)O [AMPHOTERICIN B] | 0.55 | 0.55 | 0.75 (≈ 0.693 µg/mL) | 0.75 (≈ 0.693 µg/mL) | 0.55 | 0.75 (≈ 0.693 µg/mL) | 0.55 | 0.75 (≈ 0.693 µg/mL) | 0.75 (≈ 0.693 µg/mL) | 0.55 | fractional inhibitory concentration index (FICI) (Saccharomyces cerevisiae [12]): 1.42; fractional inhibitory concentration index (FICI) (Saccharomyces cerevisiae [13]): 0.97; fractional inhibitory concentration index (FICI) (Saccharomyces cerevisiae [15]): 0.89; fractional inhibitory concentration index (FICI) (Saccharomyces cerevisiae [18]): 1.85; fractional inhibitory concentration index (FICI) (Saccharomyces cerevisiae [20]): 1.58
CC(C)[C@@H]1OC(=O)[C@@H](Cc2ccccc2)N(C)C(=O)[C@H](C(C)C)OC(=O)[C@@H](Cc2ccccc2)N(C)C(=O)[C@H](C(C)C)OC(=O)[C@@H](Cc2ccccc2)N(C)C1=O [BEAUVERICIN] |  |  |  |  |  |  |  |  |  |  | fractional inhibitory concentration index (FICI) (Saccharomyces cerevisiae [21]): 2.57; fractional inhibitory concentration index (FICI) (Saccharomyces cerevisiae [22]): 0.045; fractional inhibitory concentration index (FICI) (Saccharomyces cerevisiae [23]): 1.3; fractional inhibitory concentration index (FICI) (Saccharomyces cerevisiae [24]): 2; fractional inhibitory concentration index (FICI) (Saccharomyces cerevisiae [25]): 2
OC(Cn1cncn1)(Cn1cncn1)c1ccc(F)cc1F [FLUCONAZOLE] | 300 | 3.5 | 8 (≈ 2.45 µg/mL) | 400 (≈ 123 µg/mL) | 35 | 50 (≈ 15.3 µg/mL) | 15 | 25 (≈ 7.66 µg/mL) | > 400 | > 400 | 
